# S100A4 inh HTS: inhibitors of human S100A4 binding to myosin IIA peptide; P26447; S100A4/TAMRA-MyoIIA peptide fluorescence polarization; inhibition, % at 10.7 µM; 360,000 compounds, 0.14% hits;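 active means mean inhibition of at least 70% across replicates, with every replicate also reaching that level; inconclusive means mean inhibition reaches 70% but some replicates fall short; inactive means mean inhibition below 70%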
# Target sequence (P26447 whole entry, looked up): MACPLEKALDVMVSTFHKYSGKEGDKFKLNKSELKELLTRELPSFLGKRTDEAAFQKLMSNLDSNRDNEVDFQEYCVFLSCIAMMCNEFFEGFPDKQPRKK
#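 Test system: S100A4 monomer protein. Medium: HEPES buffer with Ca2+, pH 7.2. Reagent: fluorescent myosin IIA peptide, 5 nM. Compound dosing: single-point compound testing. Timing: 5 min between mix addition and reading. Benchmarks: DMSO neutral and TFP positive wells.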
# SIRT5 inh: inhibitors of human sirtuin-5 desuccinylase. Q9NXA8. Purified SirT5, succinyl-peptide AMC, trypsin-coupled fluorescence. inhibition, % at 15 µM. 330,000 compounds, 1.1% hits; in the data active means inhibition above about 15%; inconclusive means no clear call, values can overlap the other calls
# Target sequence (Q9NXA8 whole entry, looked up): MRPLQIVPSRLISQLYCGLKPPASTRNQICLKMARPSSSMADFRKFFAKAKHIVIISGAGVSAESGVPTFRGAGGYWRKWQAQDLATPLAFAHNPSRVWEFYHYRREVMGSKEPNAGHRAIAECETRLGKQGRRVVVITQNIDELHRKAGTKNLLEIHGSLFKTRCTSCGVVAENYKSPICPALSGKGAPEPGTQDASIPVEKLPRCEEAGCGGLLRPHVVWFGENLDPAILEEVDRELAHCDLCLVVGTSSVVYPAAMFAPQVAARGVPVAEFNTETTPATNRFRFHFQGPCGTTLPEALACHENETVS
# DENV2 CPE: inhibitors of DENV2 cytopathic effect | CPE inhibition, % at 9.99 µM | DENV2-infected cells, cytopathic effect rescue, plate reader | 350,000 compounds, 1.7% hits; in the data active means CPE inhibition above about 20%, passing the limit was not always enough; inconclusive means no clear call, values can overlap the other calls; tested in BHK-21 cells
# PGC1a acetyl inh: modulators of PGC1a acetylation. AID 651687. U2OS PGC1a acetylation, AlphaScreen anti-acetyl-lysine; with virally co-expressed GCN5 acetyltransferase. 350,000 compounds, 0.17% hits. inhibition, % at 15.6 µM;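 active means every replicate shows inhibition of at least 40%; inconclusive means mean inhibition at least 40% but some replicate below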
# Statin myotox sup: suppression of simvastatin myotoxicity; C2C12 myotubes + simvastatin, ATP luminescence, 48 h; scaled: DMSO 0, geranylgeraniol control 100; rescue of ATP level, % at 7.49 µM; 330,000 compounds, 0.78% hits;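 active means mean ATP rescue above about 67%, or every replicate alone reaching that limit, limit read from the data, passing the limit was not always enough; inconclusive means no clear call, values can overlap the other calls; inactive means mean under the limit and some replicate under it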;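 further: myotubes were challenged with 10 µM simvastatin during compound exposure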
# A number is an active result; n = inactive; u = inconclusive; x = no result shown; ! = not confirmed by another sample. Hits are enriched below; roughly 2.9% of the tested compounds scored in any of these assays.
SMILES,S100A4 inh HTS,SIRT5 inh,DENV2 CPE,PGC1a acetyl inh,Statin myotox sup
O=C(Nc1ccc(F)cc1)N1CCCCN2[C@H](C1)[C@H](c1ccc(-c3ccccc3F)cc1)[C@@H]2CO,n,18,n,n,x
O=C(CCS(=O)(=O)Cc1ccccc1F)NCCc1ccc(Cl)cc1,n,16.6,n,n,n
CO[C@H]1CN(C)C(=O)c2cc(NS(C)(=O)=O)ccc2OC[C@@H](C)N(CC2CCCCC2)C[C@@H]1C,n,n,n,n,n
CC(=O)NC[C@H]1[C@H](c2ccc(-c3ccccc3F)cc2)[C@@H](CO)N1C(=O)C1CC1,n,n,81.3,n,n
COc1ccc(S(=O)(=O)Nc2ccc3c(c2)C(=O)N([C@@H](C)CO)C[C@H](C)[C@H](CN(C)C(=O)Nc2ccc(C(F)(F)F)cc2)OCCCC[C@H](C)O3)cc1,n,n,109,n,x
COc1ccc(NC(=O)N(C)C[C@H]2Oc3cc(C#CCN(C)C)ccc3S(=O)(=O)N([C@@H](C)CO)C[C@H]2C)cc1,n,n,n,n,n
C[C@@H]1CN([C@H](C)CO)S(=O)(=O)c2ccc(C3=CCCCC3)cc2O[C@@H]1CN(C)Cc1cccc(C(=O)O)c1,n,n,n,n,n
COc1ccc2c3c(n(C)c2c1)[C@H](CO)N(CC1CC1)CC31CCN(Cc2nccs2)CC1,x,x,45,n,x
O=C(CSc1nccn1-c1ncc(C(F)(F)F)cc1Cl)c1ccc(Cl)cc1,x,x,x,n,95.2
CC(=C\c1ccco1)/C=C(\C#N)C(=O)NCCc1c[nH]c2ccccc12,n,n,58,x,x
COc1cccc(NC(=O)N(C)C[C@H]2Oc3cc(/C=C/c4ccccc4)ccc3S(=O)(=O)N([C@@H](C)CO)C[C@@H]2C)c1,n,n,n,n,n
C[C@H](CO)N1C[C@H](C)[C@@H](CN(C)Cc2ccc(Oc3ccccc3)cc2)Oc2ccc(NC(=O)CCN3CCOCC3)cc2C1=O,n,n,n,n,n
COc1cc(CNCCN2CCOCC2)ccc1OCc1ccc(Cl)cc1Cl,x,x,x,101,n
COc1cccc(NC(=O)N[C@@H]2CC[C@@H](CC(=O)N3CCOCC3)O[C@@H]2CO)c1,n,n,64,n,n
COC(=O)COc1cc(Cl)c(C=O)cc1OC,n,n,n,x,x
O=C(NCCc1ccc(C(F)(F)F)cc1)C1COc2ccccc2O1 (stereo unspecified),n,n,n,n,n
CC(=O)Nc1ccc(NC(=O)C(C)OC(=O)CCCN=C2NS(=O)(=O)c3ccccc32)cc1 (stereo unspecified),136,n,n,n,n
CC(=O)Nc1ccc(NC(=O)C2CCCN2C(=O)Nc2ccccc2[N+](=O)[O-])cc1 (stereo unspecified),n,20.5,n,n,n
O=C(OCC(=O)N1CCN(C(=O)c2ccco2)CC1)c1ccccc1,n,n,n,n,x
Cc1cc(F)ccc1-c1cc(C(=O)NCc2ccco2)[nH]n1,n,x,57,n,n
Cc1cccc(NC(=O)CNC(=O)[C@@H](Cc2ccccc2)NC(=O)[C@H]2O[C@@H](n3ccc(N)nc3=O)[C@H](O)[C@@H]2O)c1C,n,n,n,x,x
COc1ccc(NC(=O)Nc2ccc3c(c2)C(=O)N([C@@H](C)CO)C[C@@H](C)[C@H](CN(C)C(=O)Nc2ccc(F)cc2)O3)cc1,n,n,21,n,n
CCOC(=O)c1oc2cccc(O)c2c1C,x,x,x,n,n
COc1ccc(NC(=O)Nc2ccc3c(c2)C(=O)N([C@H](C)CO)C[C@H](C)[C@@H](CN(C)Cc2ccc(C(F)(F)F)cc2)O3)cc1,n,19,20,n,n
O=C1CC(c2ccccc2)CC(O)=C1C=NCC1CCCO1 (stereo unspecified),x,x,x,n,x
SMILES,S100A4 inh HTS,SIRT5 inh,DENV2 CPE,PGC1a acetyl inh,Statin myotox sup
CCN1[C@H](C(=O)NCCCN(C)C)[C@@H](CO)[C@@H]2Cn3c(ccc(-c4cccc(F)c4)c3=O)[C@@H]21,n,n,80,n,x
COc1ccc2c3c([nH]c2c1)[C@H](CO)N(CC1CCOCC1)CC31CN(C(=O)C2CC2)C1,n,n,n,x,x
O=S(=O)(NC[C@H]1N[C@@H](CO)[C@H]1c1ccc(C2=CCCC2)cc1)c1ccccc1,n,n,32.1,n,n
COc1ccc(S(=O)(=O)Nc2ccc3c(c2)C(=O)N([C@@H](C)CO)C[C@H](C)[C@@H](CN(C)C(=O)Nc2ccc(C(F)(F)F)cc2)OCCCC[C@@H](C)O3)cc1,n,n,n,n,x
Cc1ccc(S(=O)(=O)Nc2ccc3c(c2)C(=O)N([C@H](C)CO)C[C@@H](C)[C@@H](CN(C)S(=O)(=O)c2cccs2)OCCCC[C@H](C)O3)cc1,n,n,n,n,x
Cc1ccc(Nc2nc(NCCO)nc(N3CCCC3)n2)cc1,n,x,59.8,x,n
CS(=O)(=O)N1CCCCN2[C@H](C1)[C@H](c1ccc(C3=CCCC3)cc1)[C@@H]2CO,n,x,n,n,x
CN(C[C@H]1N[C@@H](CO)[C@H]1c1ccc(-c2cccc(F)c2)cc1)C(=O)CC1CC1,n,n,20.2,n,n
COc1ccc(S(=O)(=O)N2CCCCN3[C@H](CO)[C@H](c4ccc(C#CCC(C)C)cc4)[C@@H]3C2)cc1,n,16,n,n,x
C=CCOc1ccc(Br)cc1/C=N/O,x,x,x,n,126
C[C@@H]1CN([C@@H](C)CO)C(=O)c2cc(Br)cnc2O[C@H]1CN(C)C(=O)C1CCCCC1,n,18!,n,n,n
CC1CCCN(CCOc2cccc(Oc3ccccc3)c2)C1 (stereo unspecified),n,n,53,n,n
Cc1ccc(S(=O)(=O)N(C)C[C@H]2OCCCC[C@@H](C)Oc3ccc(NC(=O)NC4CCCCC4)cc3C(=O)N([C@@H](C)CO)C[C@@H]2C)cc1,n,n,n,n,x
COc1ccc(S(=O)(=O)n2nc(OC(=O)C3CCCCC3)cc2N)cc1,x,x,x,n,106
Cc1cccc(C)c1NC(=O)C1=C(O)c2sccc2N(C)S1(=O)=O,n,20.6,n,n,x
COc1cccc(-c2ccc(C3[C@H]4CNC[C@@H]3N4C(=O)Nc3ccccc3F)cc2)c1 (stereo partly specified),x,x,n,n,x
CC(=O)N(C)C[C@@H]1Oc2cc(-c3cccc(F)c3)ccc2S(=O)(=O)N([C@H](C)CO)C[C@@H]1C,n,n,n,n,n
O=C(Cc1cccnc1)N1CC(=O)N2[C@H](C1)[C@@H](c1ccc(/C=C/c3ccccc3)cc1)[C@@H]2CO,n,n,n,n,x
CCc1cc(=O)oc2cc(C)cc(OCC(=O)NC(Cc3c[nH]c4ccc(O)cc34)C(=O)O)c12 (stereo unspecified),n,x,n,n,n

# High-throughput results: PubChem BioAssay, Broad Institute
